Data taken from ChEMBL document CHEMBL1125277, “Novel cerebroprotective agents with central nervous system stimulating activity. 1. Synthesis and pharmacology of 1-amino-7-hydroxyindan derivatives” (1991).

Columns and labels:
Type in all cases: functional
Mus musculus [1] = assay: Antihypoxic effect by the survival time (SVT) in mice at a dose of 30 mg/kg administered subcutaneously in mice; design: unit: % of control; conditions: route subcutaneous
Summary of the method: (§1)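 Male ICR mice (20–30 g), groups of 10, dosed 0.25 h (iv, sc or ip) or 1 h (oral) before test. Mice placed in desiccator evacuated to 210 mmHg. Survival time measured from pump start to cessation of respiration, capped at 900 s. Activity expressed as % of control survival time; Wilcoxon sum test.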

Mus musculus [2] = assay: Time of recovery of righting reflux (RRT) in seconds was measured after administration of 100 mg/kg orally in mice for the promotional effect on recovery from coma
Summary of the method: (§2)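 Male ICR mice (20–30 g) were dosed orally 1 h before concussion was induced, and saline-dosed mice served as controls. Times to recovery of righting reflex and of spontaneous movement were recorded in seconds. Brains were examined post mortem, and mice with contused brain wounds were excluded. Statistics used the Wilcoxon sum test.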

Mus musculus [3] = assay: Time of recovery of spontaneous movement (SMT) in seconds was measured after administration of 100 mg/kg orally in mice for the promotional effect on recovery from coma; summary of the method: as §2
Mus musculus [4] = assay: Antihypoxic effect by the survival time (SVT) in mice at a dose of 30 mg/kg administered intraperitoneally in mice; conditions: route intraperitoneal; summary of the method: as §1
Mus musculus [5] = assay: Antihypoxic effect tested by the survival time (SVT) in mice at a dose of 100 mg/kg; design: unit: % of control; summary of the method: as §1
Mus musculus [6] = assay: Antihypoxic effect by the survival time (SVT) in mice at a dose of 100 mg/kg administered intraperitoneally in mice; summary of the method: as §1
Mus musculus [7] = assay: Antihypoxic effect by the survival time (SVT) in mice at a dose of 3 mg/kg administered intravenously in mice; conditions: route intravenous; summary of the method: as §1
Mus musculus [8] = assay: Time of recovery of righting reflux (RRT) in seconds was measured after administration of 200 mg/kg perorally in mice for the promotional effect on recovery from coma; conditions: route oral; summary of the method: as §2
Mus musculus [9] = assay: Time of recovery of spontaneous movement (SMT) in seconds was measured after administration of 200 mg/kg perorally in mice for the promotional effect on recovery from coma; conditions: route oral; summary of the method: as §2
Mus musculus [10] = assay: Time of recovery of righting reflux (RRT) in seconds was measured after administration of 2.5 mg/kg intravenously in mice for the promotional effect on recovery from coma; conditions: route intravenous
Summary of the method: (§3)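 This is the concussion-induced coma model in male ICR mice (20–30 g), with saline-treated controls. Righting-reflex and spontaneous-movement recovery times were recorded in seconds. Animals with contused brain wounds at post-mortem were excluded. Groups were compared by Wilcoxon sum test.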

Mus musculus [11] = assay: Time of recovery of spontaneous movement (SMT) in seconds was measured after administration of 2.5 mg/kg intravenously in mice for the promotional effect on recovery from coma; conditions: route intravenous; summary of the method: as §3

Molecule	SVT (Mus musculus [1])	RRT (Mus musculus [2]; route oral) [s]	SMT (Mus musculus [3]; route oral) [s]	SVT (Mus musculus [5])	other results
Cl.NC1CCc2c(Cl)cc(Cl)c(O)c21 (stereo not given)	65.8				
Cc1cc([N+](=O)[O-])c(O)c2c1CCC2N.Cl (stereo not given)	189.7				
CC(=O)Nc1cc(C)c2c(c1O)C(N)CC2.Cl (stereo not given)	46.8				
Cc1cc(C(C)(C)C)c(O)c2c1CCC2N.Cl (stereo not given)		90.6	113.5		SVT (Mus musculus [4]): 252.8
Cc1cc(C)c2c(c1O)C(N)C(C)C2.Cl (stereo not given)		79.1	71	237.7	
Cc1cc(CN)c(O)c2c1CCC2N.Cl (stereo not given)	74.3	69.9	79.3	110.2	
Cc1ccc(O)c2c1CCC2N.Cl (stereo not given)	157.8	40.1	42.6	98.4	
VITAMIN E				178	RRT (Mus musculus [2]): 92.2 s; SMT (Mus musculus [3]): 83.5 s; SVT (Mus musculus [6]): 96.7
CCCc1ccc2c(c1O)C(N)CC2.Cl (stereo not given)	138	70.5	79.5	158	
CCC(C)c1cc(C)c2c(c1O)C(N)CC2.Cl (stereo not given)	276.5	18.9	23.3	234.8	
CC(C)(C)c1cc(C(C)(C)C)c2c(c1O)C(N)CC2.Cl (stereo not given)		160.2	157.6	119.2	SVT (Mus musculus [4]): 171.3
CN(C)CCOC(=O)COc1ccc(Cl)cc1 [MECLOFENOXATE]				106	SVT (Mus musculus [7]): 133; RRT (Mus musculus [8]): 53.8 s; SMT (Mus musculus [9]): 63.8 s
CNC1CCc2c(C)cc(C)c(O)c21.Cl (stereo not given)	177.5	57.9	55.8		
Cc1cc(C(C)(C)C)c(O)c(C(C)(C)C)c1 [BUTYLATED HYDROXYTOLUENE]		69.6	80.9	87.6	SVT (Mus musculus [6]; route intraperitoneal): 358.8
CN(C)CCCN1c2ccccc2CCc2ccccc21.Cl [IMIPRAMINE HYDROCHLORIDE]		113.4	115.5	67.9	
NC(=O)[C@@H]1CCCN1C(=O)[C@H](Cc1c[nH]cn1)NC(=O)[C@@H]1CCC(=O)N1 [PROTIRELIN]					RRT (Mus musculus [10]): 40.8 s; SVT (Mus musculus [7]): 43.4; SMT (Mus musculus [11]): 40.9 s
Cc1cc(C)c2c(c1O)C(N)C(C)(c1ccccc1)C2.Cl (stereo not given)		34.1	34.7	171.6	
Cc1cc(CC(C)C)c(O)c2c1CCC2N.Cl (stereo not given)	281.4	59.3	76.1	149.9	
Cc1cc(I)c(O)c2c1CCC2N.Cl (stereo not given)	184.6	81.1	92.3		
